According to ChEMBL document CHEMBL1687823, “PA-824 exhibits time-dependent activity in a murine model of tuberculosis” (Antimicrob Agents Chemother, 2011):
The source made the active and inactive calls. No cut-off for these calls is given here.

Key:
[1] = test system: Mycobacterium tuberculosis; assay: fT>MIC for >= 1 log reduction in CFU count in Mycobacterium tuberculosis H37Rv in using simulated dose of at 200 mg assessed as time during compound concentration exceeds MIC of 0.25000 ug/ml assuming 15% unbound compound concentration by one compartment human pharmacokinetic model; type: functional
Method in brief: (§1)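 A one-compartment PK model was fitted to human data to get median parameters. It simulated steady-state total and free concentrations for 100, 200 or 400 mg once daily, assuming 5, 7, 10 or 15% unbound drug. Free T>MIC was computed against MICs of 0.03125–0.25 µg/ml and compared with the mouse-derived T>MIC target for 1-log10 kill.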

[2] = test system: Mycobacterium tuberculosis; assay: fT>MIC for >= 1 log reduction in CFU count in Mycobacterium tuberculosis H37Rv in using simulated dose of at 200 mg assessed as time during compound concentration exceeds MIC of 0.06250 ug/ml assuming 15% unbound compound concentration by one compartment human pharmacokinetic model; type: functional; method in brief: as §1
[3] = test system: Mycobacterium tuberculosis; assay: fT>MIC for >= 1 log reduction in CFU count in Mycobacterium tuberculosis H37Rv in using simulated dose of at 400 mg assessed as time during compound concentration exceeds MIC of 0.06250 ug/ml assuming 5% unbound compound concentration by one compartment human pharmacokinetic model; type: functional
Method in brief: (§2)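 Human steady-state simulation: one-compartment PK model fitted to patient data, chosen by AIC. Median PK parameters used to simulate total and free concentrations, assuming 5, 7, 10 or 15% unbound, for 100, 200 and 400 mg once daily. Free levels compared with MICs of 0.03125 to 0.25 µg/ml to give %T>MIC; T>MIC is the cumulative percentage of the dosing interval above MIC.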

[4] = test system: Mycobacterium tuberculosis; assay: fT>MIC for >= 1 log reduction in CFU count in Mycobacterium tuberculosis H37Rv in using simulated dose of at 100 mg assessed as time during compound concentration exceeds MIC of 0.06250 ug/ml assuming 15% unbound compound concentration by one compartment human pharmacokinetic model; type: functional; method in brief: as §1
[5] = test system: Mycobacterium tuberculosis; assay: fT>MIC for >= 1 log reduction in CFU count in Mycobacterium tuberculosis H37Rv in using simulated dose of at 400 mg assessed as time during compound concentration exceeds MIC of 0.03125 ug/ml assuming 15% unbound compound concentration by one compartment human pharmacokinetic model; type: functional; method in brief: as §1
[6] = test system: Mycobacterium tuberculosis; assay: fT>MIC for >= 1 log reduction in CFU count in Mycobacterium tuberculosis H37Rv in using simulated dose of at 400 mg assessed as time during compound concentration exceeds MIC of 0.12500 ug/ml assuming 10% unbound compound concentration by one compartment human pharmacokinetic model; type: functional; method in brief: as §2
[7] = test system: Mycobacterium tuberculosis; assay: fT>MIC for >= 1 log reduction in CFU count in Mycobacterium tuberculosis H37Rv in using simulated dose of at 400 mg assessed as time during compound concentration exceeds MIC of 0.03125 ug/ml assuming 7% unbound compound concentration by one compartment human pharmacokinetic model; type: functional; method in brief: as §1
[8] = test system: Mycobacterium tuberculosis; assay: fT>MIC for >= 1 log reduction in CFU count in Mycobacterium tuberculosis H37Rv in using simulated dose of at 400 mg assessed as time during compound concentration exceeds MIC of 0.06250 ug/ml assuming 10% unbound compound concentration by one compartment human pharmacokinetic model; type: functional; method in brief: as §1
[9] = test system: Mycobacterium tuberculosis; assay: fT>MIC for >= 1 log reduction in CFU count in Mycobacterium tuberculosis H37Rv in using simulated dose of at 100 mg assessed as time during compound concentration exceeds MIC of 0.25000 ug/ml assuming 10% unbound compound concentration by one compartment human pharmacokinetic model; type: functional; method in brief: as §1
[10] = test system: Mycobacterium tuberculosis; assay: fT>MIC for >= 1 log reduction in CFU count in Mycobacterium tuberculosis H37Rv in using simulated dose of at 200 mg assessed as time during compound concentration exceeds MIC of 0.06250 ug/ml assuming 5% unbound compound concentration by one compartment human pharmacokinetic model; type: functional; method in brief: as §1
[11] = test system: Mycobacterium tuberculosis; assay: fT>MIC for >= 1 log reduction in CFU count in Mycobacterium tuberculosis H37Rv in using simulated dose of at 200 mg assessed as time during compound concentration exceeds MIC of 0.06250 ug/ml assuming 7% unbound compound concentration by one compartment human pharmacokinetic model; type: functional; method in brief: as §1
[12] = test system: Mycobacterium tuberculosis; assay: fT>MIC for >= 1 log reduction in CFU count in Mycobacterium tuberculosis H37Rv in using simulated dose of at 100 mg assessed as time during compound concentration exceeds MIC of 0.06250 ug/ml assuming 7% unbound compound concentration by one compartment human pharmacokinetic model; type: functional; method in brief: as §1
Mus musculus = assay: Toxicity in BALB/c mouse assessed as adverse effect up to 1456 mg/kg, po administered as single dose; type: organism-based; set-up: route oral; settings: in vivo
Method in brief: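 Uninfected 6-week female BALB/c mice received single oral gavage doses of 3–1,458 mg/kg as a cyclodextrin-micelle suspension. Three mice per time point were bled by cardiac puncture under isoflurane at 0.5–120 h. Serum levels were measured by validated HPLC-UV (standards 0.20–50 µg/ml).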

[13] = test system: Mycobacterium tuberculosis; assay: fT>MIC for >= 1 log reduction in CFU count in Mycobacterium tuberculosis H37Rv in using simulated dose of at 200 mg assessed as time during compound concentration exceeds MIC of 0.12500 ug/ml assuming 7% unbound compound concentration by one compartment human pharmacokinetic model; type: functional; method in brief: as §1
[14] = test system: Mycobacterium tuberculosis; assay: Antitubercular activity against Mycobacterium tuberculosis H37Rv infected in BALB/c mouse at 12.5 mg/kg, po for 5 days relative to control; type: functional, organism-based; set-up: dose 12.5 mg/kg
[15] = test system: Mycobacterium tuberculosis; assay: fT>MIC for >= 1 log reduction in CFU count in Mycobacterium tuberculosis H37Rv in using simulated dose of at 400 mg assessed as time during compound concentration exceeds MIC of 0.12500 ug/ml assuming 7% unbound compound concentration by one compartment human pharmacokinetic model; type: functional; method in brief: as §2
[16] = test system: Mycobacterium tuberculosis; assay: Antitubercular activity against Mycobacterium tuberculosis H37Rv infected in BALB/c mouse assessed as reduction in log10 CFU count at 96 mg/kg, po bid; type: functional
Method in brief: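 Female 6-week BALB/c mice were aerosol-infected with log-phase H37Rv, aiming to implant ~3.5 log10 CFU. Treatment began 14 days later: gavage of cyclodextrin-micelle suspension for 24 consecutive days, total 0–4,608 mg/kg split into 3–48 equal doses, 3 mice per group. Lungs harvested 4 days after last dose and plated on selective OADC-7H11. CFU transformed as log10(x+1).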

[17] = test system: Mycobacterium tuberculosis; assay: Antimicrobial activity against Mycobacterium tuberculosis H37Rv infected in BALB/c mouse assessed as bacteriostatic effect at 12.5 mg/kg, po administered as single dose; type: functional, organism-based; set-up: dose 12.5 mg/kg
[18] = test system: Mycobacterium tuberculosis; assay: fT>MIC for >= 1 log reduction in CFU count in Mycobacterium tuberculosis H37Rv in using simulated dose of at 100 mg assessed as time during compound concentration exceeds MIC of 0.25000 ug/ml assuming 5% unbound compound concentration by one compartment human pharmacokinetic model; type: functional; method in brief: as §1
[19] = test system: Mycobacterium tuberculosis; assay: fT>MIC for >= 1 log reduction in CFU count in Mycobacterium tuberculosis H37Rv in using simulated dose of at 100 mg assessed as time during compound concentration exceeds MIC of 0.03125 ug/ml assuming 10% unbound compound concentration by one compartment human pharmacokinetic model; type: functional; method in brief: as §1

## O=[N+]([O-])c1cn2c(n1)OC[C@@H](OCc1ccc(OC(F)(F)F)cc1)C2 [PRETOMANID]
[1]
  fT>MIC: 6%
[2]
  fT>MIC: 100%
[3]
  fT>MIC: 100%
[4]
  fT>MIC: 67%
[5]
  fT>MIC: 100%
[6]
  fT>MIC: 100%
[7]
  fT>MIC: 100%
[8]
  fT>MIC: 100%
[9]
  fT>MIC: 0%
[10]
  fT>MIC: 46%
[11]
  fT>MIC: 67%
[12]
  fT>MIC: 0%
Mus musculus
  Activity: Non-toxic
[13]
  fT>MIC: 4%
[14]
  Activity: Active
[15]
  fT>MIC: 67%
[16]
  log10cfu: 2.4
[17]
  Activity: Active
[18]
  fT>MIC: 0%
[19]
  fT>MIC: 100%
